Data set [1] in a line: Acid dissociation constant was measured. The class given is ADME.
Data set [2] is filed under the species Rattus norvegicus. Description: CNS activity was measured by the ability to restore the anticonvulsant effect of methazolamide in reserpine treated rats. The data set is classed as functional. Further details: unit not given beside the values. The method in brief:
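Rats pretreated with reserpine received varying doses of analogue, and the read-out was restoration of methazolamide's anticonvulsant activity. Potency is expressed relative to TRH.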

Data set [3] has as its system Rattus norvegicus. Description: Compound was evaluated in vivo for its ability to stimulate release of [125I]-labeled T3 and T4 after administration of varying doses. The data set is classed as functional. The procedure, abridged:
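Varying doses of analogue were given in vivo, with ¹²⁵I-labeled T₃ and T₄ measured afterwards. Potency is expressed relative to TRH.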

The pKa is the pH at which an ionisable group is half protonated. In the case of `NC(=O)[C@@H]1CSCN1C(=O)[C@H](Cc1c[nH]cn1)NC(=O)[C@@H]1CCCC(=O)N1` [listing 1 of 2 here], the pKa in data set [1] worked out at 6.1.

On to `COC(=O)[C@@H]1CCCCN1C(=O)[C@H](Cc1c[nH]cn1)NC(=O)[C@@H]1CCCC(=O)N1`, for which the CNS activity in the data set filed under Rattus norvegicus [2] was 0.9. Moreover, the Hormonal activity with Rattus norvegicus [3] is 0.02. On the same counts, the results for `COC(=O)[C@@H]1CCCCN1C(=O)[C@H](Cc1c[nH]cn1)NC(=O)[C@@H]1CCC(=O)N1` [listing 1 of 2 here] are 1 and 0.2. Turning to `NC(=O)[C@@H]1CCCN1C(=O)[C@H](Cc1c[nH]cn1)NC(=O)[C@@H]1CCCC(=O)N1`, in the data set listed under Rattus norvegicus [2], the CNS activity worked out at 4. The same compound displayed a Hormonal activity with Rattus norvegicus [3] of 1. This compound showed a pKa in data set [1] of 6.18. With `NC(=O)[C@@H]1CSCN1C(=O)[C@H](Cc1c[nH]cn1)NC(=O)[C@@H]1CCCC(=O)N1` [listing 2 of 2 here], the CNS activity in the data set filed under Rattus norvegicus [2] is listed as 35. For the same compound, the Hormonal activity in the data set with Rattus norvegicus [3] was determined as 1. As to `COC(=O)[C@@H]1CCCCN1C(=O)[C@H](Cc1c[nH]cn1)NC(=O)[C@@H]1CCC(=O)N1` [listing 2 of 2 here], in data set [1], the pKa is 6.18.

The values above are taken from ChEMBL document CHEMBL1121847, “Synthesis of thyrotropin-releasing hormone analogues with selective central nervous system effects” (J Med Chem, 1981).
